Assay results: ChEMBL document CHEMBL1137134, “Novel thiophenes and analogues with anthelmintic activity against Haemonchus contortus” (Bioorg Med Chem Lett, 2004); call rule not given here

Experiments:
Assay type in all cases: functional, organism-based
Haemonchus contortus [1] = experiment: In vitro anthelmintic activity against Haemonchus contortus after 24 hr of incubation using larval mobility assay
In short: (§1)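 L3 larvae (30–40/well) incubated with compound at 27 °C for 2 or 24 h, then moved to an insert whose wells have a nylon mesh (40 µm pores) under 2% low-melt agar. After 4 h more, larvae that migrated through the barrier were counted. Primary screen at 100 ppm, with >50% motility inhibition counted as active. EC50 from 2-fold serial dilutions, 200 to 0.2 µM.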

Haemonchus contortus [2] = experiment: In vitro anthelmintic activity against Haemonchus contortus after 2 hr of incubation using larval mobility assay; in short: as §1
Haemonchus contortus [3] = experiment: In vitro anthelmintic activity against Haemonchus contortus after 24 hr of incubation using larval mobility assay; NA denotes <50% inhibition of […] at 100 ppm
In short: (§2)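 H. contortus L3 larvae (30–40/well) exposed to compound at 27 °C for 2 or 24 h, then moved to an insert with a 40 µm nylon mesh under 2% low melt agar. After a further 4 h, larvae that migrated through the barrier were counted. EC50 from 2-fold serial dilutions, 200 to 0.2 µM. Primary screen at 100 ppm, 24 h; >50% motility inhibition counted as active.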

Haemonchus contortus [4] = experiment: In vitro anthelmintic activity against Haemonchus contortus after 2 hr of incubation using larval mobility assay; NA denotes <50% inhibition of mortality at 100 ppm; in short: as §2

Row | Compound | EC50 (Haemonchus contortus [1]) | EC50 (Haemonchus contortus [2]) | EC50 (Haemonchus contortus [3]) | EC50 (Haemonchus contortus [4])
1 | CSc1cc(-c2ccc(F)cc2)cs1 | 68 µM | > 200 µM |  | 
2 | N#Cc1cscc1-c1ccc(F)cc1 |  |  | Not Active | 
3 | CSc1ccc(-c2ccc(F)cc2)cc1 |  |  | Not Active | 
4 | CSc1cccc(-c2ccc(F)cc2)c1 |  |  | Not Active | 
5 | N#Cc1c(-c2ccc(F)cc2)csc1N |  |  | Not Active | 
6 | CS(=O)(=O)c1scc(-c2ccc(F)cc2)c1C#N |  |  | Not Active | 
7 | CSc1cc(-c2ccc(F)cc2)co1 |  |  | Not Active | 
8 | CCSc1cc(-c2cccc(C#N)c2)cs1 | 189 µM | > 200 µM |  | 
9 | CCSc1cc(-c2cccnc2)cs1 | 33 µM | 46 µM |  | 
10 | CCSc1cc(-c2ccc(F)c(F)c2)cs1 | 80 µM | > 200 µM |  | 
11 | CSc1scc(-c2ccc(F)cc2)c1[N+](=O)[O-] |  |  | Not Active | 
12 | CSc1c(C#N)c(-c2ccc(F)cc2)cn1C | 175 µM | > 200 µM |  | 
13 | CSc1nc(-c2ccc(F)cc2)cn1C |  |  | Not Active | 
14 | CCSc1scc(-c2ccc(F)cc2)c1C#N | 6 µM | > 200 µM |  | 
15 | CCSc1cc(-c2cccs2)cs1 | 161 µM | > 200 µM |  | 
16 | CSc1ccc(-c2ccc(F)cc2)cc1C#N |  |  | Not Active | 
17 | CCSc1cc(-c2ccc(F)cc2)cs1 | 12 µM | > 200 µM |  | 

Row | Compound | EC50 (Haemonchus contortus [1]) | EC50 (Haemonchus contortus [2]) | EC50 (Haemonchus contortus [3]) | EC50 (Haemonchus contortus [4])
18 | CCOc1scc(-c2ccc(F)cc2)c1C#N |  |  | Not Active | 
19 | CCSc1cc(-c2ccc([N+](=O)[O-])cc2)cs1 | 15 µM | 193 µM |  | 
20 | c1ccc([C@H]2CN3CCSC3=N2)cc1 [LEVAMISOLE] | 15 µM | 18 µM |  | 
21 | CSc1nc(-c2ccc(F)cc2)c[nH]1 |  |  | Not Active | 
22 | CCc1cc(-c2ccc(F)cc2)cs1 |  |  | Not Active | 
23 | CNc1nc(-c2ccc(F)cc2)cs1 | 64 µM | 98 µM |  | 
24 | CSc1scc(-c2ccc(F)cc2)c1C#N | 28 µM | > 200 µM |  | 
25 | CSc1scc(-c2ccc(F)cc2)c1Br | 17 µM | > 200 µM |  | 
26 | CCSc1nc(-c2ccccc2)cs1 | 32 µM | > 200 µM |  | 
27 | CNc1scc(-c2ccc(F)cc2)c1C#N |  |  | Not Active | 
28 | CC(=O)c1cc(-c2ccc(F)cc2)cs1 |  |  | Not Active | 
29 | CSc1nc(-c2ccccc2)cs1 | 190 µM | 82 µM |  | 
30 | CNc1nc(-c2ccccc2)cs1 | 65 µM | 46 µM |  | 
31 | CCSc1c(C#N)c(-c2ccc(F)cc2)cn1C |  |  | Not Active | Not Active
32 | CCSc1cc(-c2ccccc2)cs1 |  |  | Not Active | 
33 | CCNc1nc(-c2ccccc2)cs1 | 102 µM | 162 µM |  | 
